Laboratory results published in ChEMBL document CHEMBL1817572, “New, potent, selective, and short-acting peptidic V1a receptor agonists” (J Med Chem, 2011).
Numbered stars: 1 amine (or outer) side, 2 acyl side, 3 side chain; on linkers, the order of the positions; unused ones are H or OH. Bridge positions count the residues as written; N and C are the ends. Square brackets hold non-standard residues; d marks the D form. Peptide text beside a SMILES is read from it. Ala(2-furyl) = N[C@@H](Cc1ccco1)C(=O)O; Orn(iPr) = CC(C)NCCC[C@H](N)C(=O)O; X1 = CCNCCC[C@H](N[*:1])C(=O)[*:2]; 2Thi = N[C@@H](Cc1cccs1)C(=O)O; Aad = N[C@@H](CCCC(=O)O)C(=O)O; Cha = N[C@@H](CC1CCCCC1)C(=O)O; Orn = NCCC[C@H](N)C(=O)O; Dab = NCC[C@H](N)C(=O)O

Columns and labels:
[1] = target: Vasopressin V1a/V2 (Homo sapiens) (UniProt P30518+P37288); assay: Selectivity ratio of EC50 for human vasopressin V2 receptor to EC50 for human vasopressin V1a receptor
[2] = target: T1, Vasopressin V1a receptor (Homo sapiens, UniProt P37288); assay: Agonist activity at recombinant human vasopressin V1a receptor expressed in HEK293 cells by luciferase reporter gene assay; format: functional, cell-based; conditions: read-out: EC50
Target sequence in this assay (P37288 whole entry): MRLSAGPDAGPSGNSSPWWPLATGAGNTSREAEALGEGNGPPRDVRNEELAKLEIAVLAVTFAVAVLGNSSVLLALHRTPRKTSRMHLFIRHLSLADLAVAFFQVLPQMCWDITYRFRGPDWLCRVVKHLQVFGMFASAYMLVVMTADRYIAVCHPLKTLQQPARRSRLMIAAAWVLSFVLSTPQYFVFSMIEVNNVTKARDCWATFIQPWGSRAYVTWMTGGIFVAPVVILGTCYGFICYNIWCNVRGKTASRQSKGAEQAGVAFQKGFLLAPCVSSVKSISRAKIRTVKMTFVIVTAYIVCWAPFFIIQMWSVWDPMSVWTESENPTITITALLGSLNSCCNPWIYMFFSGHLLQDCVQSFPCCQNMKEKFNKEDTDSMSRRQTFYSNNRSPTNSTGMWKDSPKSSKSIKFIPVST

[3] = target: T2, Vasopressin V1b receptor (Homo sapiens, UniProt P47901); assay: Agonist activity at recombinant human vasopressin V1b receptor expressed in Flp-In-293 cells by luciferase reporter gene assay; format: functional, cell-based; conditions: read-out: EC50
T2 sequence (P47901 whole entry): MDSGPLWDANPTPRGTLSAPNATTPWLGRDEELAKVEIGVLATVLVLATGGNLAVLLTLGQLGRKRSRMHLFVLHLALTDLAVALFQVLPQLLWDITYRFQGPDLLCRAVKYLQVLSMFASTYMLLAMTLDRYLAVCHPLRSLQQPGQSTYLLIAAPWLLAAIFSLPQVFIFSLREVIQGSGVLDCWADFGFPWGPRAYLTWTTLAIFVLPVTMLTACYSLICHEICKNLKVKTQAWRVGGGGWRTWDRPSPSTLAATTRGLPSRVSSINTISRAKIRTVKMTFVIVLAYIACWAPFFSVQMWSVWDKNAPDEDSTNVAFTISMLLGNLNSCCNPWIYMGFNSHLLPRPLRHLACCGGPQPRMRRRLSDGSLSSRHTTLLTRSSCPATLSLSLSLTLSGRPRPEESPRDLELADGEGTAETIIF
Method in brief: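 Reporter gene assays in HEK293 cells transiently cotransfected with V1a (human or rat) or human V2 receptor vector plus NFAT-luciferase (V1a) or CRE-luciferase (V2) reporter; V1b in Flp-In-293 stably expressing receptor, OT in CHO-K1 stably expressing receptor, both transiently transfected with NFAT-luciferase. Two days post-transfection, peptides added for 5 h at 37 °C, lysis with luciferin, luminescence read.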

[4] = target: T3, Vasopressin V2 receptor (Homo sapiens, UniProt P30518); assay: Agonist activity at recombinant human vasopressin V2 receptor expressed in HEK293 cells by luciferase reporter gene assay; format: functional, cell-based
[5] = target: T4, Oxytocin receptor (Homo sapiens, UniProt P30559); assay: Agonist activity at human OT receptor expressed in CHO-K1 cells by luciferase reporter gene assay; format: functional, cell-based
T4 sequence (P30559 whole entry): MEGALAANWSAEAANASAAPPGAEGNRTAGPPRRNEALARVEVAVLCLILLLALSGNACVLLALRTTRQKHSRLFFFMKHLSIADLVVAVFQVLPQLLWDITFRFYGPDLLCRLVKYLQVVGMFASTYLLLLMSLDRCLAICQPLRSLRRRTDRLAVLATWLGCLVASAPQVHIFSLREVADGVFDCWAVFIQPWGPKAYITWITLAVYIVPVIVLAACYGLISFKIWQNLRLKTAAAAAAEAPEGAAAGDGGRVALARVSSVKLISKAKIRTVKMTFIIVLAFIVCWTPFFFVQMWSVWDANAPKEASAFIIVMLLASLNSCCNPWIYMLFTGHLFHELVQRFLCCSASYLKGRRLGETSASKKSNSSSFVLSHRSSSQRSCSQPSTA

[6] = species on record: Homo sapiens; assay: Selectivity ratio of EC50 for human vasopressin V1b receptor to EC50 for human vasopressin V1a receptor
[7] = species on record: Homo sapiens; assay: Selectivity ratio of EC50 for human oxytocin receptor to EC50 for human vasopressin V1a receptor
[8] = target: Vasopressin V1a receptor (Rattus norvegicus, UniProt P30560); assay: Agonist activity at recombinant rat vasopressin V1a receptor expressed in HEK293 cells by luciferase reporter gene assay; format: functional, cell-based; conditions: read-out: EC50
[9] = system: Rattus norvegicus; assay: Vasoconstriction in Wistar rat assessed as assessed as decay in vasopressive duration of action at 6 nmol/kg, iv bolus measured over 10 sec interval; format: functional
Method in brief: (§1)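 Fasted male Wistar rats (206–340 g) under isoflurane, then thiobutabarbital 150 mg/kg ip, ventilated, 37–38 °C, with carotid pressure and jugular dosing. Dibenamine 1.8 mg/rat iv pretreatment. Sequence: iv boluses (0.5 mL/kg) of heparinized vehicle, then two reference doses of 0.1 nmol/kg, then two test doses; one matches the reference diastolic pressure rise. Relative duration = reference decay rate / test decay rate; mean ± SEM.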

[10] = system: Rattus norvegicus; assay: Vasoconstriction in Wistar rat assessed as assessed as decay in vasopressive duration of action at 0.2 nmol/kg, iv bolus measured over 10 sec interval; format: functional
[11] = target: T1, Vasopressin V1a receptor; assay: Partial agonist activity at recombinant human vasopressin V1a receptor expressed in HEK293 cells by luciferase reporter gene assay; format: functional, cell-based
Method in brief: (§2)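 Same luciferase reporter systems (OT in stable CHO-K1, V1b in stable Flp-In-293, each with transient NFAT-luciferase; V1a in HEK293 with NFAT-luciferase, V2 in HEK293 with CRE-luciferase). Peptides added for 5 h at 37 °C two days post-transfection, luminescence read. Partial agonism means efficacy <70%.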
Target sequence in this assay (P37288 whole entry, looked up): as the sequence (P37288 whole entry) above

[12] = target: T3, Vasopressin V2 receptor; assay: Partial agonist activity at recombinant human vasopressin V2 receptor expressed in HEK293 cells by luciferase reporter gene assay; format: functional, cell-based; method in brief: as §2
[13] = system: Rattus norvegicus; assay: Vasoconstriction in Wistar rat assessed as assessed as decay in vasopressive duration of action at 0.1 nmol/kg, iv bolus measured over 10 sec interval; format: functional
[14] = system: Rattus norvegicus; assay: Vasoconstriction in Wistar rat assessed as decay in vasopressive duration of action at 1 nmol/kg, iv bolus measured over 10 sec interval; format: functional; method in brief: as §1
[15] = system: Rattus norvegicus; assay: Vasoconstriction in Wistar rat assessed as assessed as decay in vasopressive duration of action at 0.6 nmol/kg, iv bolus measured over 10 sec interval; format: functional; method in brief: as §1
[16] = system: Rattus norvegicus; assay: Vasoconstriction in Wistar rat assessed as assessed as decay in vasopressive duration of action at 2 nmol/kg, iv bolus measured over 10 sec interval; format: functional; method in brief: as §1
[17] = target: T5, Vasopressin V1b receptor (Homo sapiens) (UniProt P47901); assay: Partial agonist activity at recombinant human vasopressin V1b receptor expressed in Flp-In-293 cells by luciferase reporter gene assay; format: functional, cell-based; method in brief: as §2
T5 sequence (whole entry): T2 sequence (P47901 whole entry)

Sequence of Vasopressin V1a receptor (Rattus norvegicus, UniProt P30560) (P30560 whole entry): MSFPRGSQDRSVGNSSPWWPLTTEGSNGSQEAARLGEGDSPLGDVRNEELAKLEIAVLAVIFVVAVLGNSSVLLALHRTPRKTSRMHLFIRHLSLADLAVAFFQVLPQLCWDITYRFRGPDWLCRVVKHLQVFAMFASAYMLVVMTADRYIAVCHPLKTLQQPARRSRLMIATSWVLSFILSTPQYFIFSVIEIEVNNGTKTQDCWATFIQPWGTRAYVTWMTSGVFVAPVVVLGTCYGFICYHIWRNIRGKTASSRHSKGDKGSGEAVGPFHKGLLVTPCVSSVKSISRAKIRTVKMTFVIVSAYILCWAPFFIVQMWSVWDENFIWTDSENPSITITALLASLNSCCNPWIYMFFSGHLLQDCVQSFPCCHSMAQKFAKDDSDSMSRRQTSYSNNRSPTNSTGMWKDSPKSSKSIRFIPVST
T3 sequence (P30518 whole entry): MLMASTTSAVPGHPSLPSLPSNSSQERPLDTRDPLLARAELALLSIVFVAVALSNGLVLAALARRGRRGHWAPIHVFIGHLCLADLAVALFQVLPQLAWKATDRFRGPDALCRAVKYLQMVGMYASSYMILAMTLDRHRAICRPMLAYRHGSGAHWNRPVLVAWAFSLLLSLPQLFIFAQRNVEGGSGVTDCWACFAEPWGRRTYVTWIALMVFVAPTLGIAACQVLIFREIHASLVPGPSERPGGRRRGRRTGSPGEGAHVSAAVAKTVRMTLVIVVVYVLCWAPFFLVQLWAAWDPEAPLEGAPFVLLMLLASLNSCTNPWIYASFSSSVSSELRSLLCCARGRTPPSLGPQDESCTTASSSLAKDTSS
Sequence of Vasopressin V1a/V2 (Homo sapiens) (P30518 whole entry, looked up): as the sequence (P30518 whole entry) above
Sequence of Vasopressin V1a/V2 (Homo sapiens) (P37288 whole entry, looked up): as the sequence (P37288 whole entry) above

Structure (SMILES)	Ratio EC50 [1]	EC50 [2]	EC50 [3]	EC50 ([5]; cho-k1, read-out: EC50)	EC50 ([5]; read-out: pEC50 (converted))	Ratio EC50 [6]	Ratio EC50 [7]	EC50 [8]	EC50 ([4]; read-out: EC50)	EC50 ([5]; read-out: EC50)	Efficacy [12]	also measured
CCNCCC[C@H](NC(=O)[C@@H]1CCCN1C(=O)[C@@H]1CSSC[C@H](N)C(=O)N[C@@H](Cc2ccccc2)C(=O)N[C@@H]([C@@H](C)CC)C(=O)N[C@@H](CC(N)=O)C(=O)N[C@@H](CC(N)=O)C(=O)N1)C(=O)NCC(N)=O (H-CFINNCP[X1]G-NH2; disulfide 1-6)	> 10000	0.00099 µM	0.12 µM	> 10 µM	> 10 µM	120	> 10000	0.008 µM	–	–	–	EC50 ([4]; hek293, read-out: EC50): > 10 µM; EC50 ([4]; read-out: pEC50 (converted)): > 10 µM; Time [9]: 2.4 unitless ratio
CC[C@H](C)[C@@H]1NC(=O)[C@H](Cc2ccccc2)NC(=O)[C@@H](N)CSSC[C@@H](C(=O)N2CCC[C@H]2C(=O)N[C@@H](CCCNC(C)C)C(=O)NCC(N)=O)NC(=O)[C@H](CC(N)=O)NC(=O)[C@H](CCC(N)=O)NC1=O (H-CFIQNCP[Orn(iPr)]G-NH2; disulfide 1-6)	760	0.00038 µM	0.044 µM	–	–	110	86	0.00013 µM	0.29 µM	0.033 µM	< 70%	Time [10]: 2.3 min; Efficacy [11]: < 70%
NCCC[C@H](NC(=O)[C@@H]1CCCN1C(=O)[C@@H]1CSSC[C@H](N)C(=O)N[C@@H](Cc2ccc(O)cc2)C(=O)N[C@@H](Cc2ccccc2)C(=O)N[C@@H](CCC(N)=O)C(=O)N[C@@H](CC(N)=O)C(=O)N1)C(=O)NCC(N)=O [ORNIPRESSIN]	–	–	0.0075 µM	–	–	–	–	–	–	0.071 µM	–	Time [13]: 1.1 unitless ratio
CC[C@H](C)[C@@H]1NC(=O)[C@H](Cc2ccccc2)NC(=O)[C@@H](N)CSSC[C@@H](C(=O)N2CCC[C@H]2C(=O)N[C@@H](CCN)C(=O)NCC(N)=O)NC(=O)[C@H](CC(N)=O)NC(=O)[C@H](CC(N)=O)NC1=O (H-CFINNCP[Dab]G-NH2; disulfide 1-6)	> 3400	0.0029 µM	0.037 µM	> 10 µM	> 10 µM	12	> 3400	0.002 µM	–	–	–	EC50 ([4]; hek293, read-out: EC50): > 10 µM; EC50 ([4]; read-out: pEC50 (converted)): > 10 µM; Time [9]: 2 unitless ratio
CC[C@H](C)[C@@H]1NC(=O)[C@H](Cc2ccccc2)NC(=O)[C@@H](N)CSSC[C@@H](C(=O)N2CCC[C@H]2C(=O)N[C@@H](CCCN)C(=O)NCC(N)=O)NC(=O)[C@H](CC(N)=O)NC(=O)[C@H](CC(=O)N(C)C)NC1=O (H-CFID(NMe2)NCP[Orn]G-NH2; disulfide 1-6)	> 5800	0.0017 µM	0.062 µM	> 10 µM	> 10 µM	36	> 5800	0.001 µM	–	–	–	EC50 ([4]; hek293, read-out: EC50): > 10 µM; EC50 ([4]; read-out: pEC50 (converted)): > 10 µM; Time [14]: 1.6 unitless ratio
CC[C@H](C)[C@@H]1NC(=O)[C@H](Cc2cccs2)NC(=O)[C@@H](N)CSSC[C@@H](C(=O)N2CCC[C@H]2C(=O)N[C@@H](CCCNC(C)C)C(=O)NCC(N)=O)NC(=O)[C@H](CC(N)=O)NC(=O)[C@H](CCC(N)=O)NC1=O (H-C[2Thi]IQNCP[Orn(iPr)]G-NH2; disulfide 1-6)	560	0.00069 µM	0.37 µM	–	–	530	150	0.00032 µM	0.39 µM	0.11 µM	< 70%	Time [15]: 2.7 unitless ratio
CC[C@H](C)[C@@H]1NC(=O)[C@H](Cc2ccccc2)NC(=O)[C@@H](N)CSSC[C@@H](C(=O)N2CCC[C@H]2C(=O)N[C@@H](CCCN)C(=O)NCC(N)=O)NC(=O)[C@H](CC(N)=O)NC(=O)[C@H](CCCC(N)=O)NC1=O (H-CFI[Aad](NH2)NCP[Orn]G-NH2; disulfide 1-6)	1700	0.0009 µM	0.046 µM	> 10 µM	> 10 µM	51	> 11000	0.00034 µM	1.6 µM	–	< 70%	Time [16]: 3.4 unitless ratio; Efficacy [11]: < 70%
CCNCCC[C@H](NC(=O)[C@@H]1CCCN1C(=O)[C@@H]1CSSC[C@H](N)C(=O)N[C@@H](Cc2ccccc2)C(=O)N[C@@H]([C@@H](C)CC)C(=O)N[C@@H](CCC(N)=O)C(=O)N[C@@H](CC(N)=O)C(=O)N1)C(=O)NCC(N)=O (H-CFIQNCP[X1]G-NH2; disulfide 1-6)	450	0.00057 µM	0.032 µM	–	–	56	56	0.00016 µM	0.26 µM	0.032 µM	< 70%	Time [10]: 2.1 min; Efficacy [17]: < 70%
CC[C@H](C)[C@@H]1NC(=O)[C@H](Cc2ccco2)NC(=O)[C@@H](N)CSSC[C@@H](C(=O)N2CCC[C@H]2C(=O)N[C@@H](CCCNC(C)C)C(=O)NCC(N)=O)NC(=O)[C@H](CC(N)=O)NC(=O)[C@H](CCC(N)=O)NC1=O (H-C[Ala(2-furyl)]IQNCP[Orn(iPr)]G-NH2; disulfide 1-6)	360	0.0026 µM	0.57 µM	–	–	210	100	0.00062 µM	0.95 µM	0.26 µM	–	Time [14]: 1.5 unitless ratio
N=C(N)NCCC[C@H](NC(=O)[C@@H]1CCCN1C(=O)[C@@H]1CSSC[C@H](N)C(=O)N[C@@H](Cc2ccc(O)cc2)C(=O)N[C@@H](Cc2ccccc2)C(=O)N[C@@H](CCC(N)=O)C(=O)N[C@@H](CC(N)=O)C(=O)N1)C(=O)NCC(N)=O [VASOPRESSIN]	–	–	–	–	–	–	–	–	–	–	–	Time [13]: 1 unitless ratio
CC[C@H](C)[C@@H]1NC(=O)[C@H](CC2CCCCC2)NC(=O)[C@@H](N)CSSC[C@@H](C(=O)N2CCC[C@H]2C(=O)N[C@@H](CCN)C(=O)NCC(N)=O)NC(=O)[C@H](CC(N)=O)NC(=O)[C@H](CCC(N)=O)NC1=O (H-C[Cha]IQNCP[Dab]G-NH2; disulfide 1-6)	3000	0.00025 µM	0.008 µM	> 10 µM	> 10 µM	32	> 40000	0.0021 µM	0.76 µM	–	–	Time [16]: 3.1 unitless ratio
